17 compounds from ChEMBL document CHEMBL4387704, “Design, synthesis and biological evaluation of novel isoindolinone derivatives as potent histone deacetylase inhibitors” (Eur J Med Chem, 2019) can be followed below.

Each structure is given as a SMILES string. Activity calls are given as the source filed them. The rule behind the calls is not given here.

One series deals with Histone deacetylase 1 (Homo sapiens, UniProt Q13547). In words: Inhibition of HDAC1 (unknown origin) using Fluor de Lys substrate by fluorescence assay relative to control.
Chain of Histone deacetylase 1 (Q13547 whole entry): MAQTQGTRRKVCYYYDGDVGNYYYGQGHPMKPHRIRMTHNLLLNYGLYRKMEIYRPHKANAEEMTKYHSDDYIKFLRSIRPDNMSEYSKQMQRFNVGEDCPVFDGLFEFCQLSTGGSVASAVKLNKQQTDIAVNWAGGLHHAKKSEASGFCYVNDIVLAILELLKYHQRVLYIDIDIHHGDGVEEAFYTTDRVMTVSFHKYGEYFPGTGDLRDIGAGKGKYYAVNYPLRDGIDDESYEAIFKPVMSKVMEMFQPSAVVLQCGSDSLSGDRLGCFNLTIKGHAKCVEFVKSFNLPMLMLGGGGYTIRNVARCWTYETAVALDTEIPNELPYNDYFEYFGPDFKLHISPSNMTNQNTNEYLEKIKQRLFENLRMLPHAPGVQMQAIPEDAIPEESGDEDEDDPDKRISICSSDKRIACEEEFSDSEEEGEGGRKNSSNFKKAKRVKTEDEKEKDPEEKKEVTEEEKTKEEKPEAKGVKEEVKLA
In the next series the test system is HL-60. In words: Antiproliferative activity against human HL60 assessed as reduction in cell viability measured after 72 hrs using alamar blue based fluorescence method. The series is classed as functional. The note with it: HL-60, 72 h. A digest of the protocol: (§1)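 Leukemia lines grown in IMDM with penicillin/streptomycin, HL-60 with 20% FBS and K562 with 10% FBS, at 37 °C, 5% CO2. Cells in 96-well plates exposed to drug for 72 h. Alamar blue (1 mM solution) added for 5–6 h, fluorescence read at 530/590 nm.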

For the next series, the system named is K562. Briefly: Antiproliferative activity against human K562 assessed as reduction in cell viability measured after 72 hrs using alamar blue based fluorescence method. Type of series: functional. The note with it: K562, 72 h. A digest of the protocol: as §1
The next series deals with HCT-116. Briefly: Antiproliferative activity against human HCT116 assessed as reduction in cell viability measured after 72 hrs using alamar blue based fluorescence method. The series is classed as functional. The note with it: HCT-116, 72 h. A digest of the protocol: (§2)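 HCT116 and MCF-7 grown in McCoy's 5A with 10% FBS and penicillin/streptomycin at 37 °C, 5% CO2. Cells plated in 96-well format and exposed to drug for 72 h. Alamar blue (1 mM solution) added, incubated 5–6 h, fluorescence read at 530/590 nm.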

Another series concerns MCF7. In words: Antiproliferative activity against human MCF7 assessed as reduction in cell viability measured after 72 hrs using alamar blue based fluorescence method. Type of series: functional. The note with it: MCF7, 72 h. A digest of the protocol: as §2
The target of series [1] is Histone deacetylase 4 (Homo sapiens) (UniProt P56524). Briefly: Inhibition of HDAC4 (unknown origin) using Fluor de Lys substrate by fluorescence assay relative to control. A digest of the protocol: (§3)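 Recombinant HDAC isoform assays run by a contract lab. Compounds in DMSO, 10-dose IC50 mode, 3-fold serial dilution from 50 μM. Duplicate runs; IC50 from curve fitting.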
Chain of Histone deacetylase 4 (Homo sapiens) (P56524 whole entry, canonical isoform): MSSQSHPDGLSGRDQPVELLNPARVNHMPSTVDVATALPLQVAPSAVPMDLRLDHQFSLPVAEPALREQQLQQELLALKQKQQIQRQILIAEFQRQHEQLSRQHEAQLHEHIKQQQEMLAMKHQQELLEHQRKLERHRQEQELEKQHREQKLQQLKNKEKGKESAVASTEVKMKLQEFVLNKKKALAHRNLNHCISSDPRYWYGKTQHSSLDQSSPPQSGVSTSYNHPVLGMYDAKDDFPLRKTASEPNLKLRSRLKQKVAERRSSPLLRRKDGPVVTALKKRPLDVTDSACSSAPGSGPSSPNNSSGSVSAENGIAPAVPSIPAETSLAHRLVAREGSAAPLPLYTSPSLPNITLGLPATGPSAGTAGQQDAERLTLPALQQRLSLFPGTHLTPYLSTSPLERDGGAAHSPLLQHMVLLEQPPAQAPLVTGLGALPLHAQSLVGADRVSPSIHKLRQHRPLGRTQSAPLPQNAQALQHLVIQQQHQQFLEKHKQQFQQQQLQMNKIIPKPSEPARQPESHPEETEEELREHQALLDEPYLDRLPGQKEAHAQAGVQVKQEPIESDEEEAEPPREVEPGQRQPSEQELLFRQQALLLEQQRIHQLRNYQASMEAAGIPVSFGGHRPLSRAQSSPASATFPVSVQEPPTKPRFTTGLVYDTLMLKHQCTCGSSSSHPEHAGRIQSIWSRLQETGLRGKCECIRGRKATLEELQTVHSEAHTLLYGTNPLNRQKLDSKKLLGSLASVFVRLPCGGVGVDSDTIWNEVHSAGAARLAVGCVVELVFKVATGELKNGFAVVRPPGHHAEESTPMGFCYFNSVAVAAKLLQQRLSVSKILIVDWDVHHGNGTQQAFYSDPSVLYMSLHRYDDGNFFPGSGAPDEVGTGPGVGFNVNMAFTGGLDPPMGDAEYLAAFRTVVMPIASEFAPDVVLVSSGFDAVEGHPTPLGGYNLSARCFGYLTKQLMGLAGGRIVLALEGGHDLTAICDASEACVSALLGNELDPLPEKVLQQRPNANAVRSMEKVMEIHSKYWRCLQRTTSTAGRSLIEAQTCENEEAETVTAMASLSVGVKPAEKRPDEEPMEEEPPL

Series [2] has as its target Histone deacetylase 5 (Homo sapiens) (UniProt Q9UQL6). In words: Inhibition of HDAC5 (unknown origin) using Fluor de Lys substrate by fluorescence assay relative to control. A digest of the protocol:
as §3

Series [3] deals with Histone deacetylase 7 (Homo sapiens) (UniProt Q8WUI4). Briefly: Inhibition of HDAC7 (unknown origin) using Fluor de Lys substrate by fluorescence assay relative to control. A digest of the protocol:
as §3

For series [4], the target named is Histone deacetylase 9 (Homo sapiens) (UniProt Q9UKV0). In words: Inhibition of HDAC9 (unknown origin) using Fluor de Lys substrate by fluorescence assay relative to control. A digest of the protocol:
as §3

In series [5] the target is Protein deacetylase HDAC6 (Homo sapiens) (UniProt Q9UBN7). Briefly: Inhibition of HDAC6 (unknown origin) using Fluor de Lys substrate by fluorescence assay relative to control. A digest of the protocol:
as §3

Series [6] addresses Polyamine deacetylase HDAC10 (Homo sapiens, UniProt Q969S8). In words: Inhibition of HDAC10 (unknown origin) using Fluor de Lys substrate by fluorescence assay relative to control. A digest of the protocol: as §3
A further series has as its target Histone deacetylase 11 (Homo sapiens, UniProt Q96DB2). In words: Inhibition of HDAC11 (unknown origin) using Fluor de Lys substrate by fluorescence assay relative to control. A digest of the protocol: as §3
A short description of series [7]: Metabolic stability in human liver microsomes assessed as internal clearance at 1 uM preincubated for 10 mins followed by NADPH addition measured upto 60 mins by LC-MS/MS analysis. Type of series: ADME, Microsome. The note with it: read-out: CLH. A digest of the protocol: (§4)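 Liver microsomes from male SD rat, dog or human at 0.5 mg/mL in 100 mM potassium phosphate pH 7.4 with 1 μM compound. Prewarmed 37 °C 10 min, started with 1 mM NADPH. Stopped at 0, 5, 10, 20, 40, 60 min with cold methanol containing glibenclamide internal standard; supernatant by LC–MS/MS; T1/2 and CLint derived.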

The nature of series [8]: Metabolic stability in human liver microsomes assessed as half life at 1 uM preincubated for 10 mins followed by NADPH addition measured upto 60 mins by LC-MS/MS analysis. Type of series: ADME, Microsome. A digest of the protocol:
as §4

Series [9] in a line: Metabolic stability in dog liver microsomes assessed as half life at 1 uM preincubated for 10 mins followed by NADPH addition measured upto 60 mins by LC-MS/MS analysis. Type of series: ADME, Canis lupus familiaris, Microsome. A digest of the protocol:
as §4

A short description of series [10]: Metabolic stability in dog liver microsomes assessed as internal clearance at 1 uM preincubated for 10 mins followed by NADPH addition measured upto 60 mins by LC-MS/MS analysis. The series is classed as ADME, Canis lupus familiaris, Microsome. Particulars: read-out: CLH. A digest of the protocol: as §4
A short description of series [11]: Metabolic stability in rat liver microsomes assessed as half life at 1 uM preincubated for 10 mins followed by NADPH addition measured upto 60 mins by LC-MS/MS analysis. The series is classed as ADME, Microsome. A digest of the protocol: as §4
Series [12] in a line: Metabolic stability in rat liver microsomes assessed as internal clearance at 1 uM preincubated for 10 mins followed by NADPH addition measured upto 60 mins by LC-MS/MS analysis. Type of series: ADME, Microsome. Particulars: read-out: CLH. A digest of the protocol:
as §4

Chain of Protein deacetylase HDAC6 (Homo sapiens) (Q9UBN7 whole entry): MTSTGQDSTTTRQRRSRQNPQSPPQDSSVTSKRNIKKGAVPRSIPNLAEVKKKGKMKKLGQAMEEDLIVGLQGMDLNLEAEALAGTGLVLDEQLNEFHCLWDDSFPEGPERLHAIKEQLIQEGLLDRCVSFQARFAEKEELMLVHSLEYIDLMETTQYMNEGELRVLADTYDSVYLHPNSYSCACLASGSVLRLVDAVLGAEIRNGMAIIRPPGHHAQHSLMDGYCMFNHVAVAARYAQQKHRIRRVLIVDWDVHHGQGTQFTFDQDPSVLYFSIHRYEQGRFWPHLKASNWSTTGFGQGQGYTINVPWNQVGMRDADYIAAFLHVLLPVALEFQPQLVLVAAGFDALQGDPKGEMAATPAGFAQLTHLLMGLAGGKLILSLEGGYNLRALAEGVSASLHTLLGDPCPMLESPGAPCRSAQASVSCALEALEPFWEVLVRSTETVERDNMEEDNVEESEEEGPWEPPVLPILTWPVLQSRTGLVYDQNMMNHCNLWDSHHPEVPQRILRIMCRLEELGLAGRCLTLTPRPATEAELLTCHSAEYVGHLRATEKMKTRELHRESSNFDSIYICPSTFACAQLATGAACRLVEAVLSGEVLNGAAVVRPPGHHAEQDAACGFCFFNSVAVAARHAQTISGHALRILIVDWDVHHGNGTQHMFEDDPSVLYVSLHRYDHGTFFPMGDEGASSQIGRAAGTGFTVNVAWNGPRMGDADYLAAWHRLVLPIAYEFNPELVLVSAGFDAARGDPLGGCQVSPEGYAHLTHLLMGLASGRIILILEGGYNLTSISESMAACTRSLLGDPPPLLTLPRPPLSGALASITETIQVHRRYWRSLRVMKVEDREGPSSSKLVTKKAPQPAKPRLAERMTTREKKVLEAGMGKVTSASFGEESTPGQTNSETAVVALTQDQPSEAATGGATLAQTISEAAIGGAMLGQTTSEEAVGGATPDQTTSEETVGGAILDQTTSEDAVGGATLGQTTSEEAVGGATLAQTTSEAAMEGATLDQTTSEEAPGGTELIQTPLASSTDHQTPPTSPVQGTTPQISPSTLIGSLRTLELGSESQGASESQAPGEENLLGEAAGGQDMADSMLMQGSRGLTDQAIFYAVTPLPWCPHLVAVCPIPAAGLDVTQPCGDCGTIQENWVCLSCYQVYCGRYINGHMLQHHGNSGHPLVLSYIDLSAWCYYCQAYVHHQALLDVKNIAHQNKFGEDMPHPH
Chain of Histone deacetylase 7 (Homo sapiens) (Q8WUI4 whole entry): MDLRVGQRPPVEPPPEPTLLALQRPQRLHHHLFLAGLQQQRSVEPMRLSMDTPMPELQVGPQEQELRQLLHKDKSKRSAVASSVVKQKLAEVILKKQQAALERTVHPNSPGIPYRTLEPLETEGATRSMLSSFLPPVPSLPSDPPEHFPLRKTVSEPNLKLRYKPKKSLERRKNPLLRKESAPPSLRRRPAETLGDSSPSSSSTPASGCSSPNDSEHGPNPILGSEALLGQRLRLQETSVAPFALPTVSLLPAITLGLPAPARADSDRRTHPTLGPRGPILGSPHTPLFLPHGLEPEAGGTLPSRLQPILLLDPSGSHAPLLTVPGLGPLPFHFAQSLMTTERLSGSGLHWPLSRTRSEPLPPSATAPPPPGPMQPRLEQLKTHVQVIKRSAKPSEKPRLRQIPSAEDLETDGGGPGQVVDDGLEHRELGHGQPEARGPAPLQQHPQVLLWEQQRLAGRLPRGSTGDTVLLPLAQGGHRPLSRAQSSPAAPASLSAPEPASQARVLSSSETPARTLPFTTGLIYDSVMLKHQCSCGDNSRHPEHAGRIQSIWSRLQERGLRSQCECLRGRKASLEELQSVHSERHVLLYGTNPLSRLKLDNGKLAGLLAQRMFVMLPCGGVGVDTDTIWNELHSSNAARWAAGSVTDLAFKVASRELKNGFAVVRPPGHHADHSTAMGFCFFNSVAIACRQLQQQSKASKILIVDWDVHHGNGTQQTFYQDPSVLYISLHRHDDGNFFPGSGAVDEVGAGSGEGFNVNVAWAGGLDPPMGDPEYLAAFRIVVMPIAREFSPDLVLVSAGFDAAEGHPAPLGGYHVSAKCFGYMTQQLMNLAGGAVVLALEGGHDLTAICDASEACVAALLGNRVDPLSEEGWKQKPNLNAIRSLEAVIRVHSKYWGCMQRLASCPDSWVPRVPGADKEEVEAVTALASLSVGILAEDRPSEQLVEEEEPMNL
Chain of Polyamine deacetylase HDAC10 (Q969S8 whole entry): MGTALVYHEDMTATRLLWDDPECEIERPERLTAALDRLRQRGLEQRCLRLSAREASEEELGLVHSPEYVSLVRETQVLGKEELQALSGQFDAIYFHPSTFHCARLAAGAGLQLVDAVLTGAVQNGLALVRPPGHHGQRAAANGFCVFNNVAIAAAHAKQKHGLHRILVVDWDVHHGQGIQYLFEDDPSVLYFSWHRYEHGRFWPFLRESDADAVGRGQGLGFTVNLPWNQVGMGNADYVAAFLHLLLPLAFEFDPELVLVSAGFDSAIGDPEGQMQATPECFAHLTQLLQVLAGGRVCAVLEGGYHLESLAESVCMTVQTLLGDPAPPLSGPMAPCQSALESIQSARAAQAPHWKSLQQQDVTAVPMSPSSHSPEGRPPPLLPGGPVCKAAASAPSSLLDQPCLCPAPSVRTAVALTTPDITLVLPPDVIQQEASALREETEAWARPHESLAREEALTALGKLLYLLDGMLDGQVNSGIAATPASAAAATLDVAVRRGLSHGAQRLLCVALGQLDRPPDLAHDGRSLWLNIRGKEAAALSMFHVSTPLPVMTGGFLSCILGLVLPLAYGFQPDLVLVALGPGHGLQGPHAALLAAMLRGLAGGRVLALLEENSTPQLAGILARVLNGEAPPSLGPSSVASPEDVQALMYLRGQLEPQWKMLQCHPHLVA
Chain of Histone deacetylase 11 (Q96DB2 whole entry): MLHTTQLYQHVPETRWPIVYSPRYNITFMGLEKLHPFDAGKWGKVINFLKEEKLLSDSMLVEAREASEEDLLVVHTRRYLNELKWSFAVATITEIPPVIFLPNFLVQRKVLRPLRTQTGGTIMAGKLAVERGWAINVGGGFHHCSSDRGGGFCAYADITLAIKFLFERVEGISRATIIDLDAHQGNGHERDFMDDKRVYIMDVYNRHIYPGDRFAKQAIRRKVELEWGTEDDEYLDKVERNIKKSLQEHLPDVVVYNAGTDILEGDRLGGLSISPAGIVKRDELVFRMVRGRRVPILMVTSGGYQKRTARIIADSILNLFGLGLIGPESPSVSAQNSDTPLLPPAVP

With `Nc1ccccc1NC(=O)CCCCCNC(=O)/C=C1\NC(=O)c2ccccc21`, at Histone deacetylase 1 (read-out: IC50), the IC50 came out at 872 nM.
On to `Nc1cc(F)ccc1NC(=O)c1ccc(CNC(=O)/C=C2\NC(=O)c3cc(Cl)c(Cl)cc32)cc1`, for which the IC50 on Histone deacetylase 1 (read-out: IC50) is 489 nM.
Turning to `Cc1ccc(NC(=O)c2ccc(CNC(=O)/C=C3\NC(=O)c4ccccc43)cc2)c(N)c1`, the IC50 on Histone deacetylase 1 (read-out: IC50) was determined as 5720 nM.
As to `Nc1ccccc1NC(=O)c1ccc(CNC(=O)/C=C2\NC(=O)c3ccccc32)cc1`, the IC50 at Histone deacetylase 1 (read-out: IC50) was determined as 65.6 nM; in the series on HL-60, 450 nM; in the series on K562 it was 286 nM; in the series with HCT-116 it was 483 nM; in the series with MCF7 it was 20.1 µM.
Take `Nc1cc(F)ccc1NC(=O)c1ccc(CNC(=O)/C=C/c2cccnc2)cc1` [TUCIDINOSTAT]: the inhibition entry in series [1], in [2], in series [3], in [4] and in series [5] was “inactive” throughout. The IC50 came out at 235 nM in [6]; 760 nM at Histone deacetylase 11; 1970 nM with HL-60; 747 nM in the series on K562; 1090 nM in the series on HCT-116; 29.1 µM in the series on MCF7. Besides, the microsomal CLint at 1 µM in series [7] was 4.98 µL/min/mg; in [10], 5.76 µL/min/mg; in series [12], 10.3 µL/min/mg. In addition, the half-life at 1 µM in [8] was found to be 276 min; in [9], 302 min; in [11] it was 190 min.
As to `Nc1cc(F)ccc1NC(=O)c1ccc(CNC(=O)/C=C2\NC(=O)c3ccc(C(F)(F)F)cc32)cc1`, the IC50 at Histone deacetylase 1 (read-out: IC50) worked out at 491 nM.
For the compound `Nc1cc(F)ccc1NC(=O)c1ccc(CNC(=O)/C=C2\NC(=O)c3ccc(F)cc32)cc1`, the half-maximal inhibitory concentration (IC50) at Histone deacetylase 1 (read-out: IC50) amounted to 167 nM.
With `Nc1cc(F)ccc1NC(=O)CCCCCNC(=O)/C=C1\NC(=O)c2ccccc21`, the IC50 at Histone deacetylase 1 (read-out: IC50) is 6420 nM.
Regarding `O=C(/C=C1\NC(=O)c2ccccc21)NCCCCCC(=O)NO`, on Histone deacetylase 1 (read-out: IC50), the half-inhibitory concentration (IC50) is 57.9 nM.
The same measure, in the same setting: the figure for `Nc1cc(Cl)ccc1NC(=O)c1ccc(CNC(=O)/C=C2\NC(=O)c3ccccc32)cc1` is 466 nM.
For the compound `Nc1ccc(F)cc1NC(=O)c1ccc(CNC(=O)/C=C2\NC(=O)c3ccccc32)cc1`, the IC50 on Histone deacetylase 1 (read-out: IC50) stood at 70.3 nM.
Take `COc1ccc2c(c1)/C(=C/C(=O)NCc1ccc(C(=O)Nc3ccc(F)cc3N)cc1)NC2=O`: the IC50 on Histone deacetylase 1 (read-out: IC50) turned out to be 96.8 nM.
As for `Nc1cc(F)ccc1NC(=O)CCCCCCNC(=O)/C=C1\NC(=O)c2ccccc21`, the IC50 at Histone deacetylase 1 (read-out: IC50) was determined as 1600 nM.
Turning to `Nc1ccccc1NC(=O)CCCCCCNC(=O)/C=C1\NC(=O)c2ccccc21`, the IC50 on Histone deacetylase 1 (read-out: IC50) came to 320 nM.
Consider `Nc1cc(F)ccc1NC(=O)c1ccc(CNC(=O)/C=C2\NC(=O)c3cccnc32)cc1`, for which the IC50 entry against Histone deacetylase 1 is given as “Not Active”.
`Nc1ccccc1NC(=O)c1ccc(CNC(=O)/C=C2\NC(=O)c3ncccc32)cc1`: the IC50 on Histone deacetylase 1 (read-out: IC50) worked out at 758 nM.
As for `Nc1cc(F)ccc1NC(=O)c1ccc(CNC(=O)/C=C2\NC(=O)c3ncccc32)cc1`, on Histone deacetylase 1 (read-out: IC50), the IC50 came to 8360 nM.
